For experiment [1], the system named is A549 human lung cancer cells. In words: PE-AnnexinV FACS apoptosis in A549 cells. Type of experiment: cell-based. In outline: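 A549 human lung cancer cells received AZD8055 (1 μM) or DMSO together with increasing doses of test compound for 72 hours. Cells were then collected, stained with PE-AnnexinV and quantified by FACS. Read-out was the percentage of AnnexinV-positive cells, taken as cells actively undergoing apoptosis.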

Experiment [2] deals with PC3 human prostate cells stably expressing GFP-LC3. The experiment can be described thus: GFP-LC3 puncta high-throughput microscopy in PC3 cells. It counts as cell-based. Conditions: 1 μM for 4 hours, control siRNA cells. In a few lines:
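GFP-LC3 PC3 cells were used for a focused RNAi screen of kinases. 48 hours after siRNA transfection, cells received 1 μM of the catalytic mTOR inhibitors AZD8055 or INK128 for 4 hours. GFP-LC3 puncta were then imaged, with nuclei counterstained by DAPI. Results were reported as mean puncta number with standard deviation for each siRNA and drug treatment.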

Another experiment relates to A549 cells. The experiment can be described thus: Cyto-ID autophagy dye imaging in A549 cells. The note with it: 5 μM 6965 for 2 hours, then 4 μM AZD8055 for 24 hours. Type of experiment: cell-based, human. In outline:
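A549 cells were pretreated with or without test compound (5 μM) for 2 hours, then exposed to the catalytic mTOR inhibitor AZD8055 (4 μM) for 24 hours. Autophagic vacuoles were stained with the Cyto-ID autophagy detection kit and nuclei with DAPI. Read-out was immunofluorescence imaging.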

Experiment [3] concerns panel of 456 purified human kinases. In words: DiscoveRx KINOMEscan competition-binding assay. The note with it: tested at 10 μM.
Experiment [4] has as its system endogenous FAK, AMPK, mTOR, Akt, or Erk signaling. In words: immunoblot of endogenous growth pathway signaling in wild-type MEFs. Type of experiment: cell-based, mouse. The note with it: 10 μM. In a few lines: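 Wild-type and Ulk1/Ulk2 double-knockout MEFs were given fresh DMEM with 10% FBS containing 1 μM INK128, 1 μM AZD8055 or DMSO, or EBSS starvation medium, with or without 10 μM test compound. Endogenous signaling was assessed by immunoblotting. Endogenous ULK1 activity was monitored with a phospho-specific antibody to Atg13 Ser318.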

Turning to `COc1ccc(-c2ccc3c(N4CCOC[C@@H]4C)nc(N4CCOC[C@@H]4C)nc3n2)cc1CO` [AZD8055, reference compound], the “apoptotic (AnnexinV-positive) cells” value in experiment [1] (AZD8055 (1 μM) alone, 72 hours) is reported as 7%. In experiment [2], the “induction in GFP-LC3 puncta formation” value is given as 2 fold.
On to `CC(C)n1nc(-c2ccc3oc(N)nc3c2)c2c(N)ncnc21` [INK128], for which the “induction in GFP-LC3 puncta formation” value in experiment [2] is given as 2 fold.
On to `CNC(=O)c1ccccc1Oc1nc(Nc2cc(OC)c(OC)c(OC)c2)ncc1Br` [SBI-0206965], for which, in the experiment with A549 cells, the “effect on AZD8055-induced autophagy (Cyto-ID dye accumulation)” value was “strongly suppressed”. In addition, the “number of kinases inhibited >95%” value in experiment [3] is 10 out of 456. Further, the “effect on endogenous FAK, AMPK, mTOR, Akt, or Erk signaling” value in experiment [4] is given as “did not impair”. Moreover, the “apoptotic (AnnexinV-positive) cells” value in experiment [1] (5 μM 6965 in the absence of AZD8055, 72 hours) stood at 10%.
